Results collected from several papers.
Lines come from different studies, so protocols differ.

SMILES	cell line	observed	method	concentration	time	endpoint	value
O=C1Nc2ccccc2C1=NNc1nnc2n1N=C(c1ccccc1)CS2	Hs-578T	cell growth or viability	SRB	10 µM		inhibition	28%
COc1ccc(-c2ccc(-c3ccc(C(=N)N)nc3)s2)cc1Cl	Hs-578T	cell growth or viability	SRB			GI50	1.85 µM
CCOCCOCCOCCNC(=S)NCCCC[C@H](NS(C)(=O)=O)C(=O)N[C@@H](C)C(=O)N[C@@H](CCCNC(=N)N)C(N)=O	HeLa	cell growth or viability	MTT		72 h	EC50	> 100 µM
COc1cc(OC)c(C(=O)/C=C/c2ccc(Br)cn2)c(OC)c1	HeLa	colony formation		4 µM	7 days	inhibition	~100%
COc1cc(-c2ccc(-c3ccc(C(=N)N)nc3)s2)cc(OC)c1OC	Hs-578T	cell growth or viability	SRB			GI50	2.59 µM
C=CC(=O)N1CCC[C@@H](n2nc(-c3ccc(Oc4ccccc4)cc3)c3c(N)ncnc32)C1	NB-4	cell growth or viability	ATP luminescence		72 h	GI50	7.5 µM
C[C@@H](NC(=O)[C@H](CCCCNC(=O)C(F)(F)F)NS(C)(=O)=O)C(=O)N[C@@H](CCCNC(=N)N)C(N)=O	HeLa	cell growth or viability	MTT		72 h	EC50	52.1 to 75.8 µM
COc1cccc(Oc2ccccc2NC(=O)CNC(=O)c2cccc3ccccc23)c1	Hs-578T	cell growth or viability	SRB		48 h	GI50	0.38 µM
N=C(CCl)NCCC[C@H](NC(=O)c1ccccc1)C(N)=O	U2OS	cell growth or viability	XTT		72 h	EC50	> 200 µM
CCCCCCCCCCCCNC(=S)NCCCC[C@H](NC(=O)OCc1ccccc1)C(=O)N[C@@H](C)C(=O)N[C@@H](CCCNC(=N)N)C(N)=O	HeLa	cell growth or viability	MTT		72 h	EC50	41.4 to 53.1 µM
Cn1nnc2c(C(N)=O)ncn2c1=O	Hs746T	cell growth or viability				EC50	> 1000 µM
COc1cc(F)ccc1-c1cc(Nc2cc(CS(C)(=N)=O)ccn2)ncc1F (stereo not drawn)	HeLa	cell growth or viability			24 h	GI50	0.045 µM
N[C@@H]1CCCN(c2c(/C=C3\SC(=O)NC3=O)cccc2-c2ccccc2)C1	KMS-11	cell growth or viability	thymidine uptake			GI50	4.67 µM
COc1ccc(-c2ccc(-c3ccc(C(=N)N)nc3)s2)cc1	Hs-578T	cell growth or viability	SRB			GI50	1.82 µM
Cc1ccc(NC(=O)c2ccc(CN3CCN(C)CC3)cc2)cc1Nc1nccc(-c2cccnc2)n1	HeLa	cell growth or viability	MTT	20 µM	48 h	inhibition	21%
